Laboratory results: publication PMC6133083 (European Journal of Drug Metabolism and Pharmacokinetics, 2018)

Assays:
[1] = type: in vivo, Sprague–Dawley rats
How it was run: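 Male Sprague–Dawley rats (10–12 weeks, 0.31–0.48 kg), n = 5/group, given 15 mg/kg once as solution or microemulsion by gavage or i.p. injection. The solution only was also given as an i.v. tail-vein bolus under isoflurane. Sublingual blood was drawn at 0.5, 1, 2, 4, 8 and 24 h. Plasma was methanol-precipitated and assayed by LC–MS/MS (calibration 0.005–10 µg/mL). Cmax, Tmax and trapezoidal AUC0–24 came from non-fitted data, expressed relative to i.v.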

[2] = Tolerability of tariquidar administration in rats; type: in vivo, Sprague–Dawley rats; conditions: 15 mg/kg single dose, intravenous, oral or intraperitoneal
[3] = test system: P-gp at the BBB; conditions: rats, plasma concentration; cited from earlier work
[4] = test system: P-gp at the human BBB; conditions: humans, P-gp inhibition at the BBB, plasma concentration; cited from earlier work
[5] = test system: human BCRP; conditions: cited from earlier work
[6] = test system: human P-gp; conditions: cited from earlier work
[7] = test system: P-gp at the BBB; conditions: humans, cited from earlier work
[8] = rats and monkeys, after intravenous [14C]tariquidar; cited from earlier work
[9] = humans, after intravenous administration; cited from earlier work
[10] = test system: P-gp/BCRP at the non-human primate BBB; conditions: intravenous administration; cited from earlier work
[11] = test system: P-gp/BCRP; conditions: humans, oral dosing; cited from earlier work
[12] = FVB mice, microemulsion dosing; cited from earlier work
[13] = Sprague-Dawley, rat, plasma, iv, 15 mg/kg
[14] = intraperitoneal dosing, both formulations pooled, rats
[15] = oral dosing irrespective of formulation, rats

COc1cc2c(cc1OC)CN(CCc1ccc(NC(=O)c3cc(OC)c(OC)cc3NC(=O)c3cnc4ccccc4c3)cc1)CC2 [tariquidar]
AUC(0-t) [1, 13]: 25200 ng·h/mL | Cmax [1, 13]: 1900 ng/mL | Tmax [1, 13]: 30 min | concentration at 30 min [1, 13]: 1910 ± 290 ng/mL | mean AUC0–24 as % of value after intravenous dosing [1, 14]: ~97% | mean Cmax as % of value after intravenous dosing [1, 14]: approximately 80% | mean AUC0–24 as % of value after intravenous exposure [1, 15]: ~79% | mean Cmax as % of value after intravenous exposure [1, 15]: approximately 65% | tolerability [2]: well tolerated by all animals | in vivo half-maximum effect concentration (EC50) to increase brain uptake of (R)-[11C]verapamil [3]: 0.545 ± 0.03 µg/mL | in vivo EC50 [4]: 1.454 µg/mL | in vitro EC50 for inhibition of its own transport ([5]; human BCRP): 0.201 µg/mL | ratio of EC50 for human BCRP to EC50 for human P-gp ([5]; inhibition of its own transport, in vitro): approximately 20 fold | in vitro EC50 for inhibition of its own transport [6]: 0.011 µg/mL | increase in brain distribution of (R)-[11C]verapamil and [11C]N-desmethyl-loperamide ([7]; PET, continuous intravenous infusion): up to fivefold increases | effect on brain distribution of [11C]N-desmethyl-loperamide ([7]; orally administered tariquidar): failed to reveal an effect | tariquidar-related material in plasma existing as unchanged parent compound [8]: > 95% | tariquidar metabolites in plasma [9]: no tariquidar metabolites were found in plasma

COc1cc2c(cc1OC)CN(CCc1ccc(NC(=O)c3cccc4c(=O)c5cccc(OC)c5[nH]c34)cc1)CC2 [elacridar]
increase in brain distribution of [11C]erlotinib [10]: 3.5 fold | effect on brain uptake of [11C]erlotinib [11]: failed to increase brain uptake | oral bioavailability [12]: 47%
